From ChEMBL document CHEMBL1221320, “N(G)-Acyl-argininamides as NPY Y(1) receptor antagonists: Influence of structurally diverse acyl substituents on stability and affinity” (Bioorg Med Chem, 2010) come the findings set out here.

The target in data set [1] is T1, Neuropeptide Y receptor type 1 (Homo sapiens) (UniProt P25929).
T1 sequence (whole entry): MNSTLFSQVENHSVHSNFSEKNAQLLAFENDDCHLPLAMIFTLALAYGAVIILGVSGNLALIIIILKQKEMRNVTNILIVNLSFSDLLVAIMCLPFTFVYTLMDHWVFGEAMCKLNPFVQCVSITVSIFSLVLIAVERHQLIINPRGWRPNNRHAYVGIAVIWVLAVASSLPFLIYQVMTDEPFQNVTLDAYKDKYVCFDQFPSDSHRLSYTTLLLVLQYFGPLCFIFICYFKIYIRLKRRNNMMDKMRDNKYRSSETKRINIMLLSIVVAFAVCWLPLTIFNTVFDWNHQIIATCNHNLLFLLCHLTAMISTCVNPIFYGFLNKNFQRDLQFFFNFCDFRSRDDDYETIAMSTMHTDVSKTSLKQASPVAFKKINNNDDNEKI
Nature of the data set: Antagonist activity at NPY1 receptor in human HEL cells assessed as inhibition of NPY-induced calcium mobilization by Fura-2 assay. Format: functional, cell-based. A general note: Calcium assays in cells follow changes in intracellular calcium, usually with a dye or a luminescent sensor.

The nature of data set [2]: Distribution coefficient, log D of the compound. Type of data set: physicochemical. Particulars: octanol/water; call rule not given here. The gist of the method: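 Calculated at pH 7.4 by ACD software. Experimental values came from RP-HPLC on a C18 column at 25 °C and 0.30 mL/min, using 10 mM ammonium acetate pH 7.4 versus acetonitrile (5→98% over 30 min). Injection was 2 µL of a 1 mM DMSO solution with diode-array detection. Retention time was calibrated against six reference compounds.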

For data set [3], the target named is T2, Neuropeptide Y receptor type 1 (Homo sapiens, UniProt P25929).
T2 sequence (P25929 whole entry): T1 sequence (whole entry)
Nature of the data set: Displacement of [3H]UR-MK114 from NPY1 receptor in human SK-N-MC cells. Type of data set: cell-based. The gist of the method: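 Data were fitted with four-parameter sigmoidal curves. IC50 was converted to Ki by Cheng–Prusoff using the radioligand KD. Mean ± SEM of two or three independent experiments. Assay period from solution preparation to read-out was 60–90 min.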
(Loss of bound radioactivity is the signal in a displacement assay; it reports binding, not function.)

As to `N=C(N)NCCCCCC(=O)NC(=N)NCCC[C@@H](NC(=O)C(c1ccccc1)c1ccccc1)C(=O)NCc1ccc(O)cc1`, the Kb (in general, the equilibrium dissociation constant of an antagonist, usually derived from a functional assay) in data set [1] was 18 nM. In addition, the logD (commonly lipophilicity at a set pH, counting ionised and neutral species) in data set [2] (read-out: logD) was -0.3. The Ki (in general, the dissociation constant of the complex between target and ligand, obtained from inhibition or displacement) in data set [3] (read-out: Ki) was determined as 51 nM. Turning to `CCCCCCCCCCCCCCCC(=O)NC(=N)NCCC[C@@H](NC(=O)C(c1ccccc1)c1ccccc1)C(=O)NCc1ccc(O)cc1`, in data set [1], the Kb stood at 170 nM. With `COC(=O)CCNC(=O)CCCCCCC(=O)NC(N)=NCCC[C@@H](NC(=O)C(c1ccccc1)c1ccccc1)C(=O)NCc1ccc(O)cc1`, the log distribution coefficient (logD) in data set [2] (read-out: logD) was 2.9. For the same molecule, the inhibition constant (Ki) in data set [3] (read-out: Ki) was determined as 260 nM. On to `COC(=O)CCNC(=O)CCCCCCC(=O)NC(=N)NCCC[C@@H](NC(=O)C(c1ccccc1)c1ccccc1)C(=O)NCc1ccc(O)cc1`, for which the antagonist equilibrium constant (Kb) in data set [1] stood at 170 nM. Same read-out and setting: the same measure for `CC(=O)OC[C@@H](OC(C)=O)[C@@H](OC(C)=O)[C@H](OC(C)=O)[C@@H](OC(C)=O)C(=O)NC(=N)NCCC[C@@H](NC(=O)C(c1ccccc1)c1ccccc1)C(=O)NCc1ccc(O)cc1`: 110 nM. Consider `N=C(N)NCCNC(=O)CCC(=O)NC(=N)NCCC[C@@H](NC(=O)C(c1ccccc1)c1ccccc1)C(=O)NCc1ccc(O)cc1`, for which, in data set [2] (read-out: logD), the log distribution coefficient (logD) is -1.4. With `N=C(NCCC[C@@H](NC(=O)C(c1ccccc1)c1ccccc1)C(=O)NCc1ccc(O)cc1)NC(=O)COCCOCCOCC(=O)NCCNC(=O)c1ccc2ccc3cccc4ccc1c2c34`, in data set [2] (read-out: logD), the logD was found to be 6. Besides, in data set [3] (read-out: Ki), the Ki was determined as 59 nM. `N=C(NCCC[C@@H](NC(=O)C(c1ccccc1)c1ccccc1)C(=O)NCc1ccc(O)cc1)NC(=O)CCCn1cc(CN)nn1`: the Kb in data set [1] came to 14 nM. Take `COC(=O)CCCCCCC(=O)NC(N)=NCCC[C@@H](NC(=O)C(c1ccccc1)c1ccccc1)C(=O)NCc1ccc(O)cc1`: in data set [2] (read-out: logD), the logD turned out to be 3.9. Further, the Ki in data set [3] (read-out: Ki) worked out at 0.9 nM.

With `COC(=O)CCCCCCC(=O)NC(=N)NCCC[C@@H](NC(=O)C(c1ccccc1)c1ccccc1)C(=O)NCc1ccc(O)cc1`, in data set [1], the antagonist dissociation constant (Kb) came to 0.06 nM.

With `NC(=NCCC[C@@H](NC(=O)C(c1ccccc1)c1ccccc1)C(=O)NCc1ccc(O)cc1)NC(=O)CCCCCCC(=O)NCCC(=O)O`, in data set [2] (read-out: logD), the logD was determined as 0.7. Further, the inhibitory constant (Ki) in data set [3] (read-out: Ki) is 73 nM. Turning to `N=C(NCCC[C@@H](NC(=O)C(c1ccccc1)c1ccccc1)C(=O)NCc1ccc(O)cc1)NC(=O)CCCCCCC(=O)NCCC(=O)O`, the Kb in data set [1] was determined as 450 nM.

As for `N=C(NCCC[C@@H](NC(=O)C(c1ccccc1)c1ccccc1)C(=O)NCc1ccc(O)cc1)NC(=O)CCCn1cc(CO)nn1`, in data set [1], the Kb is 0.4 nM. Also, in data set [2] (read-out: logD), the logD was 1.8. Moreover, in data set [3] (read-out: Ki), the inhibition constant Ki amounted to 3 nM. `N=C(NCCC[C@@H](NC(=O)C(c1ccccc1)c1ccccc1)C(=O)NCc1ccc(O)cc1)NC(=O)CCC(=O)OC[C@H]1O[C@@H](O)[C@H](O)[C@@H](O)[C@H]1O`: the antagonist dissociation constant (Kb) in data set [1] turned out to be 510 nM. In addition, the logD in data set [2] (read-out: logD) worked out at 0.9. Also, the Ki in data set [3] (read-out: Ki) is 41 nM. The matching figures for `N=C(NCCC[C@@H](NC(=O)C(c1ccccc1)c1ccccc1)C(=O)NCc1ccc(O)cc1)NC(=O)CCCCCCC(=O)NCCN`: 230 nM, -0.3 and 130 nM.

As for `CCC(=O)NCCNCCNC(=O)CCC(=O)NC(=N)NCCC[C@@H](NC(=O)C(c1ccccc1)c1ccccc1)C(=O)NCc1ccc(O)cc1`, in data set [2] (read-out: logD), the logD is -0.6. As to `N=C(NCCC[C@@H](NC(=O)C(c1ccccc1)c1ccccc1)C(=O)NCc1ccc(O)cc1)NC(=O)c1ccc2ccc3cccc4ccc1c2c34`, the pH-dependent lipophilicity (logD) in data set [2] (read-out: logD) came to 7.2. For the same molecule, the Ki entry in data set [3] (sk-n-mc) is on record as “Not Active”. On to `N=C(NCCC[C@@H](NC(=O)C(c1ccccc1)c1ccccc1)C(=O)NCc1ccc(O)cc1)NC(=O)CCC(=O)NCCN`, for which, in data set [2] (read-out: logD), the logD was -1.3.

Take `N=C(NCCC[C@@H](NC(=O)C(c1ccccc1)c1ccccc1)C(=O)NCc1ccc(O)cc1)NC(=O)CCC(=O)NCCNCCN`: in data set [2] (read-out: logD), the logD is -1.8.

As for `CCCCCCCCCCCCC#CC#CCCCCCCCCC(=O)NC(=N)NCCC[C@@H](NC(=O)C(c1ccccc1)c1ccccc1)C(=O)NCc1ccc(O)cc1`, the Kb in data set [1] was 140 nM. Further, in data set [3] (read-out: Ki), the inhibition constant (Ki) came out at 1500 nM. Turning to `N=C(NCCC[C@@H](NC(=O)C(c1ccccc1)c1ccccc1)C(=O)NCc1ccc(O)cc1)NC(=O)CCCCCCC(=O)NCCC(=O)OCc1ccccc1`, the Kb in data set [1] turned out to be 1.1 nM. In addition, in data set [2] (read-out: logD), the logD worked out at 4.6. Further, the inhibition constant (Ki) in data set [3] (read-out: Ki) was found to be 40 nM. `CCCCCCCCCCCCCCCC(=O)NC(N)=NCCC[C@@H](NC(=O)C(c1ccccc1)c1ccccc1)C(=O)NCc1ccc(O)cc1`: in data set [2], the logD is given as 9.4. In data set [3] (read-out: Ki), the inhibition constant (Ki) is 460 nM. For the molecule `N=C(NCCC[C@@H](NC(=O)C(c1ccccc1)c1ccccc1)C(=O)NCc1ccc(O)cc1)NC(=O)CCC(=O)NCCNC(=O)c1ccc(F)cc1`, the log distribution coefficient (logD) in data set [2] (read-out: logD) came to 3.5. In the case of `CC(=O)OC[C@@H](OC(C)=O)[C@@H](OC(C)=O)[C@H](OC(C)=O)[C@@H](OC(C)=O)C(=O)NC(N)=NCCC[C@@H](NC(=O)C(c1ccccc1)c1ccccc1)C(=O)NCc1ccc(O)cc1`, in data set [2] (read-out: logD), the log distribution coefficient (logD) came out at 3.5. Besides, the Ki in data set [3] (read-out: Ki) stood at 83 nM. Consider `N=C(N)NCCC[C@@H](NC(=O)C(c1ccccc1)c1ccccc1)C(=O)NCc1ccc(O)cc1`, for which the logD in data set [2] (read-out: logD) was 0.7.

Consider `N=C(NCCC[C@@H](NC(=O)C(c1ccccc1)c1ccccc1)C(=O)NCc1ccc(O)cc1)NC(=O)CCCc1ccc2ccc3cccc4ccc1c2c34`, for which the logD in data set [2] (read-out: logD) was 7.6. For the same molecule, the Ki in data set [3] (read-out: Ki) amounted to 270 nM. Regarding `NCc1cn(CCCC(=O)NC(N)=NCCC[C@@H](NC(=O)C(c2ccccc2)c2ccccc2)C(=O)NCc2ccc(O)cc2)nn1`, the log distribution coefficient (logD) in data set [2] (read-out: logD) is 1.7. Further, in data set [3] (read-out: Ki), the Ki is 6.7 nM.
